The values that follow come from ChEMBL document CHEMBL1641503, “5-Non-amino aromatic substituted naphthalimides as potential antitumor agents: Synthesis via Suzuki reaction, antiproliferative activity, and DNA-binding behavior” (Bioorg Med Chem, 2011).

Structures are written as SMILES. The source made the active and inactive calls. The rule behind the calls is not given here.

Assay [1] is described as follows: Antiproliferative activity against mouse P388D1 cells after 48 hrs by MTT assay. It counts as functional, cell-based. As to conditions: P388D1, 48 h. The procedure, abridged:
(§1)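 Cells seeded at 2.5 × 10⁴/well in 1640 complete medium, 37 °C, 5% CO₂, 24 h; compounds added at 100 to 0.01 µM for 48 h; D-Hank's buffer negative control. Cells washed twice with PBS, MTT (0.5 g/L in PBS, in complete medium) 4 h, DMSO to dissolve; absorbance at 492 nm (reference 630 nm). At least three experiments; mean percentage absorbance plotted against concentration.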

In the next assay the test system is HeLa. In words: Antiproliferative activity against human HeLa cells after 48 hrs by MTT assay. It counts as functional, cell-based. An outline of the steps:
as §1
A general note: Formazan colour is commonly taken as a measure of viable cells.

In assay [2] the test system is Calf thymus DNA. In words: Binding affinity to calf thymus DNA by fluorescence assay. It counts as nucleic-acid assay. As to conditions: Bos taurus. An outline of the steps: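 CT-DNA held at 50 µM with compound 1 to 25 µM in Tris–HCl (30 mM, pH 7.5); compound without DNA as control. Solutions ultrasonically shaken 1 day at 25 °C in the dark. Fluorescence read at 350 nm excitation. Scatchard binding constant K_b derived from quenching (F0 vs F1) via Scatchard plot.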

The subject of assay [3] is Calf thymus DNA. In words: Binding affinity to calf thymus DNA at 10 uM by circular dichroism assay. It counts as nucleic-acid assay. As to conditions: Bos taurus. The procedure, abridged:
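CD spectra of CT-DNA (100 µM) with compound at 10 µM in Tris–HCl buffer (pH 7.0), 1-cm quartz cell, 200–600 nm; buffer spectrum subtracted.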
For orientation: Circular dichroism is widely used to follow secondary structure.

The subject of assay [4] is Calf thymus DNA. The experiment in a line: Binding affinity to calf thymus DNA assessed as increase of viscosity of DNA solution at 100 uM. It counts as nucleic-acid assay. As to conditions: Bos taurus. An outline of the steps:
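Ubbelohde viscometry at 25 ± 0.1 °C. CT-DNA 100 µM in Tris–HCl (30 mM, pH 7.5), kept at 4 °C overnight, sonicated 10 min, filtered 0.45 µm. Flow time measured three times per sample and averaged, corrected for buffer. (η/η0)^1/3 plotted versus compound/DNA ratio.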

One may read the IC50 as the concentration that gives 50% inhibition. A low value points to greater potency.

`Cc1ccc(-c2cc3c4c(cccc4c2)C(=O)N(CCN(C)C)C3=O)cc1`: the IC50 turned out to be 2.19 µM in assay [1] and 45.8 µM in the assay with HeLa. The compound also returned a Kb in the assay on Calf thymus DNA [2] of 10.8 ×10⁵ /M.
On to `CN(C)CCN1C(=O)c2cccc3cc(-c4ccc(F)c(F)c4)cc(c23)C1=O`, for which the values for the IC50 (in assay [1]; in the assay with HeLa) were 0.98 µM and 5.3 µM, respectively. In addition, the Kb in the assay on Calf thymus DNA [2] amounted to 12.8 ×10⁵ /M.
The like results for `CN(C)CCN1C(=O)c2cccc3cc(N)cc(c23)C1=O` [AMONAFIDE] were, in that order, 0.68 µM, 6.02 µM and 1.05 ×10⁵ /M.
In turn, `CN(C)CCN1C(=O)c2cccc3cc(-c4ccc(F)cc4)cc(c23)C1=O` had a Kb in the assay on Calf thymus DNA [2] of 12.4 ×10⁵ /M.
Turning to `CN(C)CCN1C(=O)c2cccc3cc(-c4cccs4)cc(c23)C1=O`, the IC50 stood at 0.68 µM in assay [1] and 3.1 µM in the assay with HeLa. In addition, the result in the assay with Calf thymus DNA [3] and in the assay on Calf thymus DNA [4] was Active. For the same compound, the Kb with Calf thymus DNA [2] was found to be 13.2 ×10⁵ /M.
With `CN(C)CCN1C(=O)c2cccc3cc(-c4cccc([N+](=O)[O-])c4)cc(c23)C1=O`, the IC50 stood at 0.38 µM in assay [1] and 4.7 µM with HeLa. In the assay on Calf thymus DNA [2], this compound showed a Kb of 14.8 ×10⁵ /M.
In turn, `CN(C)CCN1C(=O)c2cccc3cc(-c4ccc(C(F)(F)F)cc4)cc(c23)C1=O` displayed a Kb in the assay with Calf thymus DNA [2] of 11.8 ×10⁵ /M.
Regarding `CN(C)CCN1C(=O)c2cccc3cc(-c4ccccc4)cc(c23)C1=O`, the IC50 in assay [1] worked out at 0.68 µM; with HeLa it was 5.7 µM. The result in the assay on Calf thymus DNA [3] and in the assay with Calf thymus DNA [4] was Active. The compound further registered a Kb in the assay on Calf thymus DNA [2] of 10.8 ×10⁵ /M.
